Reference: ChEMBL document CHEMBL1125636, “L-687,908, a potent hydroxyethylene-containing HIV protease inhibitor” (J Med Chem, 1991)
In brackets after ≈: the same amount, converted by molar mass. Where a SMILES comes first, the peptide text is derived from it.

Key:
[1] = target: Human immunodeficiency virus type 1 protease (Human immunodeficiency virus 1, UniProt Q72874); assay: Inhibition of HIV-1 protease; assay type: functional
Procedure, shortened: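 HIV-1 protease peptide hydrolysis: octapeptide substrate H2N-ValSerGlnAsn(β-naphthyl-Ala)ProIle-Val-OH at 430 μM (Km = 160 μM), enzyme at 0.030 nM; cleavage quantitated by HPLC; IC50 from this readout.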

H9 = assay: Minimum inhibitory concentration required to prevent HIV infection was determined in H9 human T-lymphoid cell culture; assay type: functional
Procedure, shortened: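 H9 human T-lymphoid cells were infected with HIV-1 IIIb at a multiplicity of infection of 1.0%, with no compound present. Compound was added 1 day after infection, predissolved in DMSO and serially diluted in RPMI-1640 with 10% FBS. Medium with fresh compound was replaced every 2–3 days. Cells were harvested at 14 days and scored by immunofluorescence with anti-HIV-1 human serum. MIC was the lowest concentration totally preventing spread beyond the initially infected cells.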

Renin [2] = target: T1, Renin (Rattus norvegicus, UniProt P08424); assay: Concentration required to inhibit 50% activity of plasma renin was determined at pH 7.4; Inactive; assay type: functional, cell-free
T1 sequence (P08424 whole entry): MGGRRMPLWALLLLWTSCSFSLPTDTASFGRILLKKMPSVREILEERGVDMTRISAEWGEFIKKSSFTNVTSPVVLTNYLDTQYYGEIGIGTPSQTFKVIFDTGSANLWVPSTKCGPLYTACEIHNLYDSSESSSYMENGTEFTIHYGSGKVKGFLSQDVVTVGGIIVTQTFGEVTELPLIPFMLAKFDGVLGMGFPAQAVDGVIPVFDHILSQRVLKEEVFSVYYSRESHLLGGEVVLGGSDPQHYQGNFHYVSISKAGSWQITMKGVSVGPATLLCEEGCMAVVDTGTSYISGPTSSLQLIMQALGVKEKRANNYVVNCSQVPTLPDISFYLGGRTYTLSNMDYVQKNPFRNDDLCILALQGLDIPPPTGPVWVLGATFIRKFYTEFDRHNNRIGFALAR

Renin [3] = target: T1, Renin; assay: Concentration required to inhibit 50% activity of renin was determined; assay type: functional
Procedure, shortened: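 Purified plasma renin, assayed at pH 7.4; IC50 reported.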

| Structure (SMILES) | IC50 [1] [nM] | MIC (H9) [µM] | IC50 (Renin [2]) [nM] | IC50 (Renin [3]) [nM] |
| --- | --- | --- | --- | --- |
| CCC(C)C(NC(=O)[C@H](Cc1ccccc1)C[C@H](O)[C@H](Cc1ccccc1)NC(=O)OC(C)(C)C)C(=O)NCc1ccccc1 (stereo partly specified) | 0.71 | 1.5 (≈ 0.924 µg/mL) |  |  |
| CC(C)C[C@H](NC(=O)[C@H](Cc1ccccc1)C[C@H](O)[C@H](Cc1ccccc1)NC(=O)[C@H](Cc1ccccc1)NC(=O)OC(C)(C)C)C(=O)N[C@@H](Cc1ccccc1)C(N)=O | 20 |  |  |  |
| CCC(C)C(NC(=O)[C@H](Cc1ccccc1)C[C@H](O)[C@H](Cc1ccccc1)NC(=O)OC(C)(C)C)C(=O)NCC(O)CO (stereo partly specified) | 0.15 | 1.5 (≈ 0.9 µg/mL) |  |  |
| CC(C)CC(NC(=O)[C@H](Cc1ccccc1)C[C@H](O)[C@H](Cc1ccccc1)NC(=O)OC(C)(C)C)C(=O)NCCc1ccccc1 (stereo partly specified) | 12 |  |  |  |
| CC(C)C[C@H](NC(=O)[C@H](Cc1ccccc1)C[C@H](O)[C@H](Cc1ccccc1)NC(=O)OC(C)(C)C)C(=O)N[C@@H](Cc1ccccc1)C(N)=O | 0.6 | 6 (≈ 4.04 µg/mL) | > 10000 |  |
| CC(C)C[C@H](NC(=O)[C@H](C/C=C/c1ccccc1)C[C@H](O)[C@H](Cc1ccccc1)NC(=O)OC(C)(C)C)C(=O)N[C@@H](Cc1ccccc1)C(N)=O | 0.15 | 6 (≈ 4.19 µg/mL) |  |  |
| CC[C@H](C)[C@H](NC(=O)[C@H](C/C=C/c1ccccc1)C[C@H](O)[C@H](Cc1ccccc1)NC(=O)OC(C)(C)C)C(=O)NCc1nc2ccccc2[nH]1 | 0.03 | 0.012 (≈ 0.00818 µg/mL) |  |  |
| CC(C)C[C@H](NC(=O)[C@H](Cc1ccccc1)C[C@H](O)[C@H](Cc1ccccc1)NC(=O)[C@H](Cc1ccccc1)NC(=O)[C@H](Cc1ccccc1)NC(=O)OC(C)(C)C)C(=O)N[C@@H](Cc1ccccc1)C(N)=O (HELM PEPTIDE1{[CC(C)(C)OC(=O)[*:2]].F.F.[O=C([C@H](Cc1ccccc1)C[C@H](O)[C@H](Cc1ccccc1)N[*:1])[*:2]].L.F.[am]}$$$$V2.0) | 1 | 50 (≈ 48.4 µg/mL) |  | 73 |
| CC(C)CC(NC(=O)[C@H](Cc1ccccc1)C[C@H](O)[C@H](Cc1ccccc1)NC(=O)OC(C)(C)C)C(=O)NCc1ccccc1 (stereo partly specified) | 1.4 | 3 (≈ 1.85 µg/mL) |  |  |
| CC(C)(C)OC(=O)N[C@@H](Cc1ccccc1)[C@@H](O)C[C@@H](Cc1ccccc1)C(=O)NCc1ccccc1 | 111 | > 50 |  |  |
| CC[C@H](C)[C@H](NC(=O)[C@H](Cc1ccccc1)C[C@H](O)[C@H](Cc1ccccc1)NC(=O)OC(C)(C)C)C(=O)NCc1nc2ccccc2[nH]1 | 0.07 | 0.2 (≈ 0.131 µg/mL) |  |  |
| CC(C)C[C@H](NC(=O)[C@H](Cc1ccccc1)C[C@H](O)[C@H](Cc1ccccc1)NC(=O)CC(C)(C)C)C(=O)N[C@@H](Cc1ccccc1)C(N)=O | 6 |  |  |  |
| CC(C)CCNC(=O)[C@H](Cc1ccccc1)C[C@H](O)[C@H](Cc1ccccc1)NC(=O)OC(C)(C)C | 470 |  |  |  |
| CC(C)CC(NC(=O)[C@H](Cc1ccccc1)C[C@H](O)[C@H](Cc1ccccc1)NC(=O)OC(C)(C)C)C(N)=O (stereo partly specified) | 12 | 6 (≈ 3.15 µg/mL) |  |  |
